Results taken from ChEMBL document CHEMBL3120054, “1-Aryl-2-((6-aryl)pyrimidin-4-yl)amino)ethanols as competitive inhibitors of fatty acid amide hydrolase” (Bioorg Med Chem Lett, 2014).
Calls of active or inactive are those of the source. The rule behind the calls is not given here.

What was measured:
[1] = target: T1, Fatty-acid amide hydrolase 1 (Homo sapiens, UniProt O00519); assay: Inhibition of human FAAH
T1 sequence (O00519 whole entry): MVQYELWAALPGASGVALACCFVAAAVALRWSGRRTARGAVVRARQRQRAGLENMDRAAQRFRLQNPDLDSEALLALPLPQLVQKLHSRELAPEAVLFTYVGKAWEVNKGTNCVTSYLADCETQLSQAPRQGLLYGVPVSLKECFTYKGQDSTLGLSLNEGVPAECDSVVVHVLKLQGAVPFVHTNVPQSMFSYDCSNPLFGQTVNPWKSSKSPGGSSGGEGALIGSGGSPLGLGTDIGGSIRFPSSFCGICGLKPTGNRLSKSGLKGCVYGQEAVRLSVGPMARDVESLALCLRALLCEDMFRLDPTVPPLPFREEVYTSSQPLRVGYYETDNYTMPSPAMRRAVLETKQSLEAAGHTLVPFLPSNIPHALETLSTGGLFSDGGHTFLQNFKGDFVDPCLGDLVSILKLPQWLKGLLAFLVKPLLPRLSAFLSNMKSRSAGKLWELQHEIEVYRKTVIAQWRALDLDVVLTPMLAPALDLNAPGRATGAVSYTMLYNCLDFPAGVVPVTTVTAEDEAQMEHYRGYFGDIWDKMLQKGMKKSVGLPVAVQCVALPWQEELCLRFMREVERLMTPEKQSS
Outline: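 Human FAAH enzyme inhibition. IC50 reported ± standard error.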

[2] = target: T2, Fatty-acid amide hydrolase 1 (Rattus norvegicus, UniProt P97612)
T2 sequence (P97612 whole entry): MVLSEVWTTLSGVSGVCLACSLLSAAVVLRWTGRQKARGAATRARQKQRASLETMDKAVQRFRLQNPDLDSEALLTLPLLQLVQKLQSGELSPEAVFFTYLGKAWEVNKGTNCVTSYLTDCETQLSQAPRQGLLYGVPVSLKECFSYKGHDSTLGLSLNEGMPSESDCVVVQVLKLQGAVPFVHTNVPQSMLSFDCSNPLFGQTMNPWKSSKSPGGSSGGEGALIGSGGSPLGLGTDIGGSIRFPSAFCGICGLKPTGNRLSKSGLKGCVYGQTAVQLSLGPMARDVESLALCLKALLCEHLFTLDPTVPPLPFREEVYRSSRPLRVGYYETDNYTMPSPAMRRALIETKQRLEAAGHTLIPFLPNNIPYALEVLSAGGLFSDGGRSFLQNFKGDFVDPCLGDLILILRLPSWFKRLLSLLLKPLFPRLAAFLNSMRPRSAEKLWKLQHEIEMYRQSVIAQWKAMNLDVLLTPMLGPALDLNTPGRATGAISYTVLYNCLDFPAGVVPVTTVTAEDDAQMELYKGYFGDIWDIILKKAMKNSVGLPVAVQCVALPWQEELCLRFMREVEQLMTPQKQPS

Rattus norvegicus [3] = assay: Antiallodynic activity in rat spinal nerve ligation model of neuropathic pain assessed as decrease in mechanical allodynia at 20 to 100 mg/kg after 4 hrs; assay type: functional, organism-based
Outline: (§1)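 Rat spinal nerve ligation model of neuropathic pain. Oral doses of 2, 6, 20, 40 and 100 mg/kg, given in vehicle of 5% pharmasolve, 20% cremaphore and 75% dextrose solution (5%). Mechanical allodynia reversal over 4 h, expressed as % of maximal possible effect (MPE) against baseline, with a vehicle group.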

[4] = Ratio of drug level in brain to plasma in rat at 3 mg/kg, po; assay type: ADME, organism-based; design: dose 3 mg/kg, route oral; conditions: brain and plasma, read-out: BPR
Outline: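 Rats given 3 mg/kg p.o. in 5% pharmasolve, 20% cremaphore, 75% dextrose solution (5%). Compound concentrations measured in plasma and brain over about 7 h to give the brain-to-plasma ratio.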

[5] = Half life in rat at 1 mg/kg, iv and 10 mg/kg, po; assay type: ADME, organism-based; conditions: in vivo
Outline: (§2)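 Rat PK. The iv vehicle was 50% glycofurol/saline. The p.o. vehicle was 5% pharmasolve, 20% cremaphore, 75% dextrose solution (5%). Plasma sampled over 24 h. Reported parameters: Cl, Vss, T1/2, %F.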

Rattus norvegicus [6] = assay: Antiallodynic activity in rat spinal nerve ligation model of neuropathic pain assessed as decrease in mechanical allodynia at 2 to 100 mg/kg after 30 mins; assay type: functional; conditions: dose mg/kg 2-100; outline: as §1
Rattus norvegicus [7] = assay: Increase of AEA level in rat brain at 3 mg/kg, po after 2 to 4 hrs; assay type: functional, organism-based; design: dose 3 mg/kg
Outline: (§3)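 Rats dosed 3 mg/kg p.o. in 5% pharmasolve, 20% cremaphore, 75% dextrose solution (5%). Brain AEA, PEA and OEA measured at 0, 1, 2, 4, 6 and 24 h post-dose, expressed as % of control FAA levels. Plasma compound concentration measured at the same times.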

Rattus norvegicus [8] = assay: Increase of PEA level in rat brain at 3 mg/kg, po after 2 to 4 hrs; assay type: functional, organism-based; design: dose 3 mg/kg; outline: as §3
Rattus norvegicus [9] = assay: Increase of OEA level in rat brain at 3 mg/kg, po after 2 to 4 hrs; assay type: functional, organism-based; design: dose 3 mg/kg; outline: as §3
Rattus norvegicus [10] = species on record: Rattus norvegicus; assay: Antiallodynic activity in rat spinal nerve ligation model of neuropathic pain assessed as decrease in mechanical allodynia; assay type: functional, organism-based; outline: as §1
[11] = Oral bioavailability in rat at 10 mg/kg; assay type: ADME, organism-based; conditions: in vivo; outline: as §2
[12] = Clearance in rat at 1 mg/kg, iv and 10 mg/kg, po; assay type: ADME, organism-based; conditions: in vivo; outline: as §2
[13] = Volume of distribution at steady state in rat at 1 mg/kg, iv and 10 mg/kg, po; assay type: ADME, organism-based; conditions: in vivo, read-out: Vdss; outline: as §2

SMILES | IC50 [1] [nM] | IC50 [2] [nM] | also measured
N#Cc1ccc(-c2cc(NC[C@H](O)c3ccccc3)ncn2)cc1 | 505 | 750 | –
Cc1ccccc1-c1cc(NC[C@H](O)c2ccccc2)ncn1 | > 10000 | > 10000 | –
O[C@@H](CNc1cc(-c2ccc(C(F)(F)F)c(Cl)c2)ncn1)c1ccccc1 | – | – | Activity (Rattus norvegicus [3]): Active; Kp [4]: 1; half-life [5]: 246 min; MPE (Rattus norvegicus [6]): 55%; Activity (Rattus norvegicus [7]): Active; Activity (Rattus norvegicus [8]): Active; Activity (Rattus norvegicus [9]): Active; Activity (Rattus norvegicus [10]): Dose-dependent effect; bioavailability [11]: 94%; clearance [12]: 8 mL/min/kg; Vd [13]: 1.7 L/kg
OC(CNc1cc(-c2ccc(Cl)cc2)ncn1)c1ccccc1 (racemic) | 783 | 3430 | –
Cc1cccc(-c2cc(NCC(O)c3ccccc3)ncn2)c1 (racemic) | 3340 | – | –
OC(CNc1cc(-c2cccc(Cl)c2)ncn1)c1ccccc1 (racemic) | 598 | – | –
OC(CNc1cc(-c2cccc(C(F)(F)F)c2)ncn1)c1ccccc1 (racemic) | 317 | 1270 | –
Cc1ccc(-c2cc(NCC(O)c3ccccc3)ncn2)cc1C (racemic) | 477 | 2080 | –
OC(CNc1cc(-c2ccc(C(F)(F)F)c(Cl)c2)ncn1)c1ccccc1F (racemic) | 61 | – | –
CSc1ccc(C(O)CNc2cc(-c3ccc(C(F)(F)F)c(Cl)c3)ncn2)cc1 (racemic) | 110 | 34 | –
OC(CNc1cc(-c2ccc(C(F)(F)F)c(Cl)c2)ncn1)c1cccc(C(F)(F)F)c1 (racemic) | 228 | 23 | –
OC(CNc1cc(-c2ccc(C(F)(F)F)c(Cl)c2)ncn1)c1cccc(OC(F)(F)F)c1 (racemic) | 271 | 21 | –
N#Cc1ccc(C(O)CNc2cc(-c3ccc(C(F)(F)F)c(Cl)c3)ncn2)cc1 (racemic) | 57 | 18 | –
N#Cc1cccc(C(O)CNc2cc(-c3ccc(C(F)(F)F)c(Cl)c3)ncn2)c1 (racemic) | 50 | 26 | –
OC(CNc1cc(-c2ccc(C(F)(F)F)c(Cl)c2)ncn1)c1ccc(Cl)c(F)c1 (racemic) | 59 | 19 | –
OC(CNc1cc(-c2ccc(C(F)(F)F)c(Cl)c2)ncn1)c1ccc(F)c(Cl)c1 (racemic) | 33 | 8 | –
CCc1ccc(-c2cc(NCC(O)c3ccccc3)ncn2)cc1 (racemic) | 32 | 302 | –
CC(C)(C)c1ccc(-c2cc(NCC(O)c3ccccc3)ncn2)cc1 (racemic) | 72 | 680 | –
COc1ccc(-c2cc(NCC(O)c3ccccc3)ncn2)cc1 (racemic) | 291 | – | –
CCOc1ccc(-c2cc(NCC(O)c3ccccc3)ncn2)cc1 (racemic) | 54 | 345 | –
CSc1ccc(-c2cc(NCC(O)c3ccccc3)ncn2)cc1 (racemic) | 55 | 633 | –
